Results published in ChEMBL document CHEMBL1833887, “Synthesis and evaluation of 7-substituted 4-aminoquinoline analogues for antimalarial activity” (J Med Chem, 2011).
Values after ≈ are worked out from the molar mass of the structure shown.

Legend:
HepG2 = test: Cytotoxicity against human HepG2 cells assessed as intracellular ATP level after 72 hrs by Celltiter-Glo luminescent assay; format: cell-based; conditions: HepG2, 72 h
Plasmodium falciparum [1] = test: Antimalarial activity against chloroquine-resistant Plasmodium falciparum K1 infected in human erythrocytes assessed as reduction in parasitemia after 72 hrs by spectrophotometry; format: functional, organism-based; conditions: K1, 72 h
[2] = Ratio of EC50 for human HepG2 cells to EC50 for Plasmodium falciparum 3D7 infected in human erythrocytes
[3] = Permeability of the compound at pH 7.4 after 30 mins by PAMPA; format: ADME; conditions: read-out: permeability
Method in brief: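 PAMPA at pH 7.4. A 10 mM DMSO stock is diluted into system solution buffer; its UV spectrum serves as reference. Membrane painted with GIT lipid, acceptor chamber holds acceptor solution buffer. Sandwich stirred for 30 min, aqueous boundary layer set to 40. Donor and acceptor UV spectra read at 250–500 nm. Permeability coefficient from the AUCs of reference, donor and acceptor. Single experiment in triplicate.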

Plasmodium falciparum [4] = test: Ratio of EC50 for chloroquine-resistant Plasmodium falciparum K1 infected in human erythrocytes to EC50 for chloroquine-sensitive Plasmodium falciparum 3D7 infected in human erythrocytes; format: functional
Plasmodium falciparum [5] = test: Antimalarial activity against chloroquine-sensitive Plasmodium falciparum 3D7 infected in human erythrocytes assessed as reduction in parasitemia after 72 hrs by spectrophotometry; format: functional, organism-based; conditions: 3D7, 72 h
[6] = Ratio of EC50 for human HepG2 cells to EC50 for Plasmodium falciparum K1 infected in human erythrocytes
[7] = Solubility of the compound at pH 7.4 after 18 hrs by UV spectroscopic analysis; format: physicochemical; conditions: buffer
Method in brief: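 Kinetic solubility. A 10 mM stock is diluted 1:100 into PBS pH 7.4 and incubated 18 h at room temperature, then filtered; the filtrate is mixed 1:1 with 1-propanol. UV spectrum (250–500 nm) compared by AUC with a 1-propanol/PBS reference. Single experiment in triplicate.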

[8] = Dissociation constant, pKa of the compound; format: physicochemical

COc1cccc(CNCCCNc2ccnc3cc(CCc4ccccc4)ccc23)c1O
EC50 (HepG2): 6800 nM
EC50 (Plasmodium falciparum [1]): 5520 nM
Ratio EC50 [2]: 400
Papp at 0.5 h [3]: 23 ×10⁻⁶ cm/s
Ratio EC50 (Plasmodium falciparum [4]): 324.5
EC50 (Plasmodium falciparum [5]): 17 nM
Ratio EC50 [6]: 1.2
solubility at 18 h [7]: 4.2 µM (≈ 1.85 µg/mL)
pKa [8]: 9.47

COc1cccc(CNCCCNc2ccnc3cc(Cc4ccccc4)ccc23)c1O
EC50 (HepG2): 5720 nM
EC50 (Plasmodium falciparum [1]): 6970 nM
Ratio EC50 [2]: 328.6
Papp at 0.5 h [3]: 23 ×10⁻⁶ cm/s
Ratio EC50 (Plasmodium falciparum [4]): 400.6
EC50 (Plasmodium falciparum [5]): 17 nM
Ratio EC50 [6]: 0.8
solubility at 18 h [7]: 4.2 µM (≈ 1.8 µg/mL)
pKa [8]: 9.47

COc1cccc(CNCCCNc2ccnc3cc(C4CCCCC4)ccc23)c1O
EC50 (HepG2): 1080 nM
EC50 (Plasmodium falciparum [1]): 16000 nM
Ratio EC50 [2]: 58.1
Papp at 0.5 h [3]: 23 ×10⁻⁶ cm/s
Ratio EC50 (Plasmodium falciparum [4]): 864.9
EC50 (Plasmodium falciparum [5]): 19 nM
Ratio EC50 [6]: 0.1
solubility at 18 h [7]: 4.2 µM (≈ 1.76 µg/mL)
pKa [8]: 9.47

Fc1ccc(Cc2ccc3c(NCCCNCc4ccco4)ccnc3c2)c(Cl)c1
EC50 (HepG2): 5730 nM
EC50 (Plasmodium falciparum [1]): 1220 nM
Ratio EC50 [2]: 290.8
Papp at 0.5 h [3]: 23 ×10⁻⁶ cm/s
Ratio EC50 (Plasmodium falciparum [4]): 62.1
EC50 (Plasmodium falciparum [5]): 20 nM
Ratio EC50 [6]: 4.7
solubility at 18 h [7]: 4.2 µM (≈ 1.78 µg/mL)
pKa [8]: 9.47

COc1cccc(CNCCCNc2ccnc3cc(CC(C)C)ccc23)c1O
EC50 (HepG2): 2920 nM
EC50 (Plasmodium falciparum [1]): 8130 nM
Ratio EC50 [2]: 144.5
Papp at 0.5 h [3]: 23 ×10⁻⁶ cm/s
Ratio EC50 (Plasmodium falciparum [4]): 402.5
EC50 (Plasmodium falciparum [5]): 20 nM
Ratio EC50 [6]: 0.4
solubility at 18 h [7]: 4.2 µM (≈ 1.65 µg/mL)
pKa [8]: 9.47

COc1cccc(CNCCCNc2ccnc3cc(CCC(C)C)ccc23)c1O
EC50 (HepG2): 5390 nM
EC50 (Plasmodium falciparum [1]): 8000 nM
Ratio EC50 [2]: 245.9
Papp at 0.5 h [3]: 23 ×10⁻⁶ cm/s
Ratio EC50 (Plasmodium falciparum [4]): 365.3
EC50 (Plasmodium falciparum [5]): 22 nM
Ratio EC50 [6]: 0.7
solubility at 18 h [7]: 4.2 µM (≈ 1.71 µg/mL)
pKa [8]: 9.47

N#Cc1ccc(Cc2ccc3c(NCCCNCc4ccc5c(c4)OCO5)ccnc3c2)cc1
EC50 (HepG2): 6080 nM
EC50 (Plasmodium falciparum [1]): 3070 nM
Ratio EC50 [2]: 270.2
Papp at 0.5 h [3]: 23 ×10⁻⁶ cm/s
Ratio EC50 (Plasmodium falciparum [4]): 136.4
EC50 (Plasmodium falciparum [5]): 23 nM
Ratio EC50 [6]: 2
solubility at 18 h [7]: 4.2 µM (≈ 1.89 µg/mL)
pKa [8]: 9.47

COc1cccc(CNCCCNc2ccnc3cc(Cc4cccc(C(F)(F)F)c4)ccc23)c1O
EC50 (HepG2): 1720 nM
EC50 (Plasmodium falciparum [1]): 2190 nM
Ratio EC50 [2]: 69
Papp at 0.5 h [3]: 23 ×10⁻⁶ cm/s
Ratio EC50 (Plasmodium falciparum [4]): 87.9
EC50 (Plasmodium falciparum [5]): 25 nM
Ratio EC50 [6]: 0.8
solubility at 18 h [7]: 4.2 µM (≈ 2.08 µg/mL)
pKa [8]: 9.47

Fc1ccc(Cc2ccc3c(NCCCNCc4ccc5c(c4)OCO5)ccnc3c2)c(Cl)c1
EC50 (HepG2): 16000 nM
EC50 (Plasmodium falciparum [1]): 953 nM
Ratio EC50 [2]: 603.8
Papp at 0.5 h [3]: 23 ×10⁻⁶ cm/s
Ratio EC50 (Plasmodium falciparum [4]): 35.9
EC50 (Plasmodium falciparum [5]): 27 nM
Ratio EC50 [6]: 16.8
solubility at 18 h [7]: 4.2 µM (≈ 2.01 µg/mL)
pKa [8]: 9.47

CCC(CC)c1ccc2c(NCCCNCc3ccc4c(c3)OCO4)ccnc2c1
EC50 (HepG2): 6350 nM
EC50 (Plasmodium falciparum [1]): 1060 nM
Ratio EC50 [2]: 235.1
Papp at 0.5 h [3]: 23 ×10⁻⁶ cm/s
Ratio EC50 (Plasmodium falciparum [4]): 39.5
EC50 (Plasmodium falciparum [5]): 27 nM
Ratio EC50 [6]: 6
solubility at 18 h [7]: 4.2 µM (≈ 1.7 µg/mL)
pKa [8]: 9.47

CC(C)CCc1ccc2c(NCCCNCc3ccc4c(c3)OCO4)ccnc2c1
EC50 (HepG2): 2800 nM
EC50 (Plasmodium falciparum [1]): 206 nM
Ratio EC50 [2]: 103.1
Papp at 0.5 h [3]: 23 ×10⁻⁶ cm/s
Ratio EC50 (Plasmodium falciparum [4]): 7.6
EC50 (Plasmodium falciparum [5]): 27 nM
Ratio EC50 [6]: 13.5
solubility at 18 h [7]: 4.2 µM (≈ 1.7 µg/mL)
pKa [8]: 9.47

COc1ccc(F)cc1CNCCCNc1ccnc2cc(Cc3ccc(C#N)cc3)ccc12
EC50 (HepG2): 6050 nM
EC50 (Plasmodium falciparum [1]): 770 nM
Ratio EC50 [2]: 216.2
Papp at 0.5 h [3]: 23 ×10⁻⁶ cm/s
Ratio EC50 (Plasmodium falciparum [4]): 27.5
EC50 (Plasmodium falciparum [5]): 28 nM
Ratio EC50 [6]: 7.9
solubility at 18 h [7]: 4.2 µM (≈ 1.91 µg/mL)
pKa [8]: 9.47

COc1ccc(F)cc1CNCCCNc1ccnc2cc(Cc3cc(C)cc(C)c3)ccc12
EC50 (HepG2): 940 nM
EC50 (Plasmodium falciparum [1]): 794 nM
Ratio EC50 [2]: 27.4
Papp at 0.5 h [3]: 23 ×10⁻⁶ cm/s
Ratio EC50 (Plasmodium falciparum [4]): 23.1
EC50 (Plasmodium falciparum [5]): 34 nM
Ratio EC50 [6]: 1.2
solubility at 18 h [7]: 4.2 µM (≈ 1.92 µg/mL)
pKa [8]: 9.47

N#Cc1ccc(Cc2ccc3c(NCCCNCc4ccco4)ccnc3c2)cc1
EC50 (HepG2): 7910 nM
EC50 (Plasmodium falciparum [1]): 382 nM
Ratio EC50 [2]: 201.9
Papp at 0.5 h [3]: 23 ×10⁻⁶ cm/s
Ratio EC50 (Plasmodium falciparum [4]): 9.7
EC50 (Plasmodium falciparum [5]): 39 nM
Ratio EC50 [6]: 20.7
solubility at 18 h [7]: 4.2 µM (≈ 1.67 µg/mL)
pKa [8]: 9.47
